# Test results as given in ChEMBL document CHEMBL1154716, “Synthesis of some new S-triazine based chalcones and their derivatives as potent antimicrobial agents” (2010).
# Active and inactive are the calls of the source. The calls are words filed in the database; no cut-off is given here.
# Experiments:
# [1] = system: Pseudomonas aeruginosa; test: Antimicrobial activity against Pseudomonas aeruginosa at 1 umol/disk after 24 hrs by disk diffusion assay; format: functional
# Method in brief: (§1)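 Disc diffusion on 4 mm filter discs. Bacteria are grown overnight in LB at 28 C, then adjusted in saline to 1.0 × 10^5 cfu/ml. The suspension is mixed into top agar over peptone agar plates. Plates are incubated 24 h at 28 C, and growth-inhibition zone diameter is measured. Streptomycin and ampicillin controls are applied from a 1 mg/ml stock. Tests are done in duplicate.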
# [2] = system: Escherichia coli; test: Antimicrobial activity against Escherichia coli at 1 umol/spot after 18 hrs by TLC-bioautographic method; format: functional
# Method in brief: (§2)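 TLC bioautography. Samples are spotted on silica gel TLC plates, then sprayed with bacteria (1.0 × 10^5 cfu/ml) in tryptic soy broth. Plates are incubated 18 h at 37 C and sprayed with 3% aqueous p-iodonitrotetrazolium violet. After a further 3 h, growth is stopped with 70% EtOH. White zones on a pink background are scored as inhibition-zone diameter with standard errors.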
# [3] = system: Pseudomonas aeruginosa; test: Antimicrobial activity against Pseudomonas aeruginosa after 24 hrs by microdilution technique; format: functional
# Method in brief: (§3)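 Broth microdilution in LB medium. Inoculum is 1.0 × 10^4 cfu per well, from a saline-adjusted suspension of 1.0 × 10^5 cfu/ml. Compounds are dissolved in DMSO. Incubated 24 h at 28 C. MIC is the lowest concentration with no visible growth under a binocular microscope. MBC is read by subculture into fresh broth for 72 h, with no growth taken as 99.5% kill. OD is read at 655 nm.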
# [4] = system: Escherichia coli; test: Antimicrobial activity against Escherichia coli at 10 ug/disk after 24 hrs by disk diffusion assay; format: functional; conditions: read-out: IZ; method in brief: as §1
# [5] = system: Enterobacter cloacae; test: Antimicrobial activity against Enterobacter cloacae after 24 hrs by microdilution technique; format: functional; method in brief: as §3
# [6] = system: Listeria monocytogenes; test: Antimicrobial activity against Listeria monocytogenes at 10 ug/disk after 24 hrs by disk diffusion assay; format: functional; method in brief: as §1
# [7] = system: Escherichia coli; test: Antimicrobial activity against Escherichia coli after 24 hrs by microdilution technique; format: functional; method in brief: as §3
# [8] = system: Listeria monocytogenes; test: Antimicrobial activity against Listeria monocytogenes at 1 umol/disk after 24 hrs by disk diffusion assay; format: functional; method in brief: as §1
# [9] = system: Micrococcus flavus; test: Antimicrobial activity against Micrococcus flavus at 1 umol/spot after 18 hrs by TLC-bioautographic method; format: functional; method in brief: as §2
# [10] = system: Pseudomonas aeruginosa; test: Antimicrobial activity against Pseudomonas aeruginosa at 10 ug/disk after 24 hrs by disk diffusion assay; format: functional; method in brief: as §1
# [11] = system: Bacillus cereus; test: Antimicrobial activity against Bacillus cereus at 10 ug/disk after 24 hrs by disk diffusion assay; format: functional; method in brief: as §1
# [12] = system: Staphylococcus aureus; test: Antimicrobial activity against Staphylococcus aureus after 24 hrs by microdilution technique; format: functional; method in brief: as §3
# [13] = system: Micrococcus flavus; test: Antimicrobial activity against Micrococcus flavus after 24 hrs by microdilution technique; format: functional; method in brief: as §3
# [14] = system: Salmonella typhimurium; test: Antimicrobial activity against Salmonella Typhimurium after 24 hrs by microdilution technique; format: functional, Salmonella enterica subsp. enterica serovar Typhimurium; conditions: Salmonella enterica; method in brief: as §3
# [15] = system: Salmonella typhimurium; test: Antimicrobial activity against Salmonella Typhimurium at 1 umol/disk after 24 hrs by disk diffusion assay; format: functional, organism-based; conditions: Salmonella enterica subsp. enterica serovar Typhimurium; method in brief: as §1
# [16] = system: Enterobacter cloacae; test: Antimicrobial activity against Enterobacter cloacae at 1 umol/spot after 18 hrs by TLC-bioautographic method; format: functional; method in brief: as §2
# [17] = system: Staphylococcus aureus; test: Antimicrobial activity against Staphylococcus aureus at 1 umol/spot after 18 hrs by TLC-bioautographic method; format: functional; method in brief: as §2
# [18] = system: Listeria monocytogenes; test: Antimicrobial activity against Listeria monocytogenes after 24 hrs by microdilution technique; format: functional; method in brief: as §3
# [19] = system: Micrococcus flavus; test: Antimicrobial activity against Micrococcus flavus at 10 ug/disk after 24 hrs by disk diffusion assay; format: functional; conditions: read-out: IZ; method in brief: as §1
# [20] = system: Listeria monocytogenes; test: Antimicrobial activity against Listeria monocytogenes at 1 umol/spot after 18 hrs by TLC-bioautographic method; format: functional; method in brief: as §2
# [21] = system: Micrococcus flavus; test: Antimicrobial activity against Micrococcus flavus at 1 umol/disk after 24 hrs by disk diffusion assay; format: functional; method in brief: as §1
# [22] = system: Pseudomonas aeruginosa; test: Antimicrobial activity against Pseudomonas aeruginosa at 1 umol/spot after 18 hrs by TLC-bioautographic method; format: functional; method in brief: as §2
# [23] = system: Bacillus cereus; test: Antimicrobial activity against Bacillus cereus after 24 hrs by microdilution technique; format: functional; method in brief: as §3
# [24] = system: Staphylococcus aureus; test: Antimicrobial activity against Staphylococcus aureus at 10 ug/disk after 24 hrs by disk diffusion assay; format: functional; method in brief: as §1
# [25] = system: Salmonella typhimurium; test: Antimicrobial activity against Salmonella Typhimurium at 10 ug/disk after 24 hrs by disk diffusion assay; format: functional, organism-based; conditions: Salmonella enterica subsp. enterica serovar Typhimurium; method in brief: as §1
# [26] = system: Salmonella typhimurium; test: Antimicrobial activity against Salmonella Typhimurium at 1 umol/spot after 18 hrs by TLC-bioautographic method; format: functional; conditions: Salmonella enterica subsp. enterica serovar Typhimurium; method in brief: as §2
# [27] = system: Escherichia coli; test: Antimicrobial activity against Escherichia coli at 1 umol/disk after 24 hrs by disk diffusion assay; format: functional; method in brief: as §1
# [28] = system: Bacillus cereus; test: Antimicrobial activity against Bacillus cereus at 1 umol/spot after 18 hrs by TLC-bioautographic method; format: functional; method in brief: as §2
# [29] = system: Enterobacter cloacae; test: Antimicrobial activity against Enterobacter cloacae at 10 ug/disk after 24 hrs by disk diffusion assay; format: functional; method in brief: as §1
# [30] = system: Bacillus cereus; test: Antimicrobial activity against Bacillus cereus at 1 umol/disk after 24 hrs by disk diffusion assay; format: functional; method in brief: as §1
# [31] = system: Staphylococcus aureus; test: Antimicrobial activity against Staphylococcus aureus at 1 umol/disk after 24 hrs by disk diffusion assay; format: functional; method in brief: as §1
# [32] = system: Enterobacter cloacae; test: Antimicrobial activity against Enterobacter cloacae at 1 umol/disk after 24 hrs by disk diffusion assay; format: functional; method in brief: as §1
SMILES,inhibition zone (IZ) [2],MBC [3],MIC [3],zone of inhibition at 10 µg/disc [4],MBC [5],MIC [5],inhibition zone (IZ) [6],MBC [7],MIC [7],inhibition zone (IZ) [8],inhibition zone (IZ) [9],MBC [12],MIC [12],MBC [13],MIC [13],MBC [14],MIC [14],inhibition zone (IZ) [15],inhibition zone (IZ) [16],inhibition zone (IZ) [17],other results
CC1(C)S[C@@H]2[C@H](NC(=O)[C@H](N)c3ccccc3)C(=O)N2[C@H]1C(=O)O [AMPICILLIN],inactive,1240 µM,744 µM,6 mm,492 µM,372 µM,inactive,492 µM,372 µM,inactive,inactive,372 µM,248 µM,372 µM,248 µM,492 µM,248 µM,inactive,inactive,inactive,inhibition zone (IZ) [1]: inactive; inhibition zone (IZ) [10]: inactive; zone of inhibition at 10 µg/disc ([11]; read-out: IZ): 10 mm; MBC [18]: 744 µM; MIC [18]: 372 µM; zone of inhibition at 10 µg/disc [19]: 8 mm; inhibition zone (IZ) [20]: inactive; inhibition zone (IZ) [21]: 0.03 millimeter; inhibition zone (IZ) [22]: inactive; MBC [23]: 372 µM; MIC [23]: 248 µM; zone of inhibition at 10 µg/disc ([24]; read-out: IZ): 8 mm; inhibition zone (IZ) [25]: inactive; inhibition zone (IZ) [26]: inactive; inhibition zone (IZ) [27]: 0.02 millimeter; inhibition zone (IZ) [28]: inactive; zone of inhibition at 10 µg/disc ([29]; read-out: IZ): 6 mm
O=C(/C=C/c1ccco1)c1ccc(Nc2nc(Nc3ccccc3)nc(Nc3ccccc3)n2)cc1,0.08 millimeter,422 µM,211 µM,8 mm,422 µM,211 µM,inactive,422 µM,211 µM,inactive,0.07 millimeter,844 µM,422 µM,844 µM,422 µM,422 µM,211 µM,inactive,0.08 millimeter,0.08 millimeter,inhibition zone (IZ) [30]: inactive; zone of inhibition at 10 µg/disc ([10]; read-out: IZ): 6 mm; inhibition zone (IZ) [11]: inactive; inhibition zone (IZ) [31]: inactive; MBC [18]: 844 µM; MIC [18]: 422 µM; zone of inhibition at 10 µg/disc [19]: 8 mm; inhibition zone (IZ) [20]: 0.08 millimeter; inhibition zone (IZ) [21]: 0.04 millimeter; inhibition zone (IZ) [22]: inactive; MBC [23]: 422 µM; MIC [23]: 211 µM; inhibition zone (IZ) [24]: inactive; inhibition zone (IZ) [25]: inactive; inhibition zone (IZ) [32]: inactive; inhibition zone (IZ) [26]: inactive; inhibition zone (IZ) [27]: 0.04 millimeter; inhibition zone (IZ) [28]: 0.07 millimeter; inhibition zone (IZ) [29]: inactive
